# An excerpt weighted towards active compounds, which were near 2.8% of everything screened.
# NPY-Y1 PAM-ag = potentiates or activates human NPY-Y1 receptor. P25929. 220,000 tested, 0.37% active. activation, % at 3.6 µM. NPY-Y1 expressing cells, potentiator/agonist activation; in the data active = activation above about 33%, passing the limit was not always enough;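 note: cells stimulated with NPY at EC10 then isoproterenol at EC100; 0% = low agonist plus stimulus and 100% = saturating agonist plus stimulus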
# Target sequence (P25929 whole entry, looked up): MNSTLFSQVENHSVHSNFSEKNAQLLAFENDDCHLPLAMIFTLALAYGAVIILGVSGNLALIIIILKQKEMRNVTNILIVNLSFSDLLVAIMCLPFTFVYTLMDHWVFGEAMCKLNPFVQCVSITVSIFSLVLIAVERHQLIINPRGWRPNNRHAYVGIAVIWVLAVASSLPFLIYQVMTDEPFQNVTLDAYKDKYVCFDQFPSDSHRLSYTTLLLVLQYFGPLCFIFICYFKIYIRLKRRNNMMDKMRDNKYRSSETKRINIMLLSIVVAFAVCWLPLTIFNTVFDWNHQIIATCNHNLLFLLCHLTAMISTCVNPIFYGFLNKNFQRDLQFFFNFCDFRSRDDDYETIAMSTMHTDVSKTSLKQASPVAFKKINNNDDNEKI
# EP2 antag = blocks the human prostaglandin E2 receptor EP2; P43116; C6 glioma cells expressing human EP2, cAMP TR-FRET; cells stimulated with saturating PGE2; inhibition, % at 25 µM; 260,000 tested, 0.52% active;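 active = percent inhibition above 40 after rounding to a whole number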;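 note: rat C6 glioma host cells with rolipram phosphodiesterase inhibitor present; the protocol text gives 20 µM as final concentration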
# NPY Y2 blocker = NPY-Y2 (human) receptor antagonism; P49146; NPY-Y2 expressing cells, antagonist mode; inhibition, % at 2.7 µM; 140,000 tested, 0.99% active; AID 793; in the data active = inhibition above about 17%;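 note: 0% = vehicle with agonist challenge and 100% = reference antagonist with challenge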
# NPY-Y1 antag = NPY-Y1 (human) receptor antagonism | AID 1040 | HEK293-CNG Y1 cells, membrane potential fluorescence; NPY at EC95, then isoproterenol | P25929 | inhibition, % at 3.6 µM | 200,000 tested, 1% active;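 active = inhibition above the campaign mean inhibition of all tested compounds plus 3 SD, cut at about 20% in these data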;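 note: 0% = DMSO wells given NPY plus isoproterenol and 100% = isoproterenol alone without NPY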
#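 Material: HEK293 Y1/CNG channel cell line; also added: NPY (25 nM), isoproterenol (1 µM), Ro 20-1724 (25 µM); doses: one concentration, 3.6 µM, in 0.4% DMSO; schedule: compound incubation 1 h at room temperature, readout 45 min post-stimulation; technique: membrane potential fluorescence; measure: fluorescence ratio normalized to % inhibition between controls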
# NPY-Y2 PAM-ag = potentiators or agonists of human neuropeptide Y receptor Y2; activation, % at 3.6 µM; AID 1359; cells expressing NPY-Y2, potentiator/agonist read-out; 220,000 tested, 0.45% active; in the data active = activation above about 27%;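 note: cells stimulated with NPY near EC25 plus isoproterenol at EC100; 0% = vehicle plus submaximal agonist and 100% = vehicle plus saturating agonist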
# EP2 mod = modulators of human EP2 prostaglandin E2 receptor; P43116; EP2-expressing cells, cAMP HTRF FRET, PGE2 co-stimulation; induction, % at 25 µM; 260,000 tested, 0.83% active; AID 940;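 active = compounds whose cAMP rise, as percent of the full-agonist control response, exceeds 60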;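 note: rat C6 glioma line stably carrying human EP2 under a CMV promoter; the protocol text gives 20 µM as final concentration; 100% = response of wells given 1 µM PGE2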
# * = called active by the depositor; . = not tested or not shown.
SMILES,NPY-Y1 PAM-ag,EP2 antag,NPY Y2 blocker,NPY-Y1 antag,NPY-Y2 PAM-ag,EP2 mod
CCC(=O)Nc1ccc(NC(=O)c2ccc([N+](=O)[O-])o2)cc1,.,68*,.,.,.,-129
Cc1ccc(N=Nc2c(O)c(S(=O)(=O)O)cc3cc(S(=O)(=O)O)ccc23)c(C)c1,.,42*,.,.,.,10
Cc1cc(C2(c3ccc(O)c(C)c3)C(=O)Nc3ccccc32)ccc1O,6,6,-1,-2,24,61*
O=[N+]([O-])c1ccc2c(c1)Cc1cc(N=Cc3ccc4c(c3)OCO4)ccc1-2,.,51*,.,.,.,-26
Cc1ccc(C)c2[nH]c(=O)c(CN(C(=S)NCc3ccccc3)C3CCCCC3)cc12,.,23,.,.,.,64*
CC/C(=N\Nc1ccccc1[N+](=O)[O-])c1ccc(O)cc1,74*,9,.,-12,47*,15
Cc1ccc(-c2nc3sc(C(N)=O)c(N)c3c3c2CCCC3)cc1,12,10,-1,1,9,51
COc1ccc(N(C(=O)c2ccco2)C(C(=O)NC2CCCC2)c2ccc(N(C)C)cc2)cc1 (configuration not stated),-8,13,5,0,-10,33
CCOc1ccccc1NC(=O)C1C2CCC3C(CCC21)C3(Cl)Cl (configuration not stated),-18,6,.,10,-13,31
COc1ccc([C@@H]2C[C@H](C(=O)N3CCCC3)N(C)S(=O)(=O)N2)cc1OC,.,.,.,.,.,-4
CCc1ccc2[nH]c(=O)c(CN(Cc3cccnc3)Cc3nnnn3Cc3ccco3)cc2c1,.,7,.,.,.,-26
CC(=O)N(c1nc(CCl)cs1)c1ccc(C)cc1C,3,10,.,0,3,62*
COc1ccc(-n2cc(CNCCCN3CCCC3=O)c(-c3ccccc3Cl)n2)cc1,-2,4,.,20*,-7,-1
CCCCOC(=O)CN1C(=O)c2ccc(C(=O)OCCCC)cc2C1=O,-3,9,1,-4,11,63*
c1cncc(-c2noc(C34CC5CC(CC(C5)C3)C4)n2)c1,-7,8,4,1,-11,63*
COc1ccc(CC(=O)N2CCCC(c3[nH]ncc3-c3cc(C)no3)C2)cc1 (configuration not stated),.,.,.,.,.,-15
CC1CCC(NC(=O)CN2C(=O)C3CCCN3c3ncc(Cl)cc32)CC1 (configuration not stated),-18,20,6,29*,-11,-42
Cc1ccc(NC2=C/C(=N/S(=O)(=O)c3cccs3)c3ccccc3C2=O)cc1C,-23,7,-3,6,-10,4
Cc1ccc(Cl)cc1N(CC(=O)N1CCC(C(N)=O)CC1)S(C)(=O)=O,.,8,.,.,.,-41
Cc1cccc(Cl)c1NC[C@H](O)CN1CCN(C)CC1,.,47*,.,.,.,13
COC(=O)[C@H]1[C@@H]2C[C@H]3c4[nH]c5ccccc5c4CCN3C[C@H]2CC[C@@H]1OS(=O)(=O)O,.,48*,.,.,.,10
O=C(O)CC[P+](c1ccccc1)(c1ccccc1)c1ccccc1,.,47*,.,.,.,11
CC(=O)OCCNc1cc(N2CCN(C)CC2)c2noc3c2c1C(=O)c1ccccc1-3,49*,16,-5,-6,33*,12
O=C(NCCn1nc(-c2ccco2)ccc1=O)C1CCCO1 (configuration not stated),.,.,.,.,.,-5
CCN(CC)S(=O)(=O)c1ccc(S(=O)(=O)N2CCC(c3nc4ccccc4[nH]3)CC2)cc1,.,13,.,.,.,0
SMILES,NPY-Y1 PAM-ag,EP2 antag,NPY Y2 blocker,NPY-Y1 antag,NPY-Y2 PAM-ag,EP2 mod
Cc1cc(N2CCCCC2)nc(-c2ccccc2)n1,.,21,.,.,.,34
CCN(CC)S(=O)(=O)c1cccc(-c2nnc(SCCOc3ccc(Cl)cc3)o2)c1,-57,7,29*,32*,-2,9
O=C(Nc1nc2ccccc2n1CCOc1ccc(Cl)cc1)c1ccco1,-102,12,31*,24*,-90,24
O=S(=O)(NCc1c(Cl)cccc1Oc1ccccc1)c1ccccc1,0,6,.,.,-16,60
O=C(O)CCCCC(=O)Nc1nc(-c2ccccc2)cs1,.,7,.,.,.,6
CCC(c1nnnn1C1CCCCC1)N(Cc1ccc(C)cc1)Cc1cc2cccc(C)c2[nH]c1=O (configuration not stated),.,9,.,.,.,66*

# Assay outcomes deposited in PubChem BioAssay by several laboratories.
